Laboratory results as given in ChEMBL document CHEMBL1151795, “Novel iron complexes bearing N6-substituted adenosine derivatives: synthesis, magnetic, 57Fe Mössbauer, DFT, and in vitro cytotoxicity studies” (Bioorg Med Chem, 2008).

Tests used:
Type in all cases: functional, cell-based
[1] = tested on: G-361; test: Cytotoxicity against human G361 cells after 72 hrs by calcein acetoxymethyl assay
How it was run: (§1)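 Tumour cells kept in DMEM at 37 °C, 5% CO₂, 100% humidity; seeded at about 1.25 × 10⁵ cells/ml and preincubated 12 h. Compounds added at 0.5–50 μM (0.5–200 μM for FeCl₃·6H₂O) for 72 h. Live cells then stained 1 h with calcein AM and fluorescence read at 485/538 nm. IC₅₀ estimated as concentration lethal to 50% of cells; mean of three values.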

[2] = tested on: HOS; test: Cytotoxicity against human HOS cells after 72 hrs by calcein acetoxymethyl assay; how it was run: as §1
[3] = tested on: K562; test: Cytotoxicity against human K562 cells after 72 hrs by calcein acetoxymethyl assay; how it was run: as §1
[4] = tested on: MCF7; test: Cytotoxicity against human MCF7 cells after 72 hrs by calcein acetoxymethyl assay; how it was run: as §1

Molecule | IC50 ([1]; Homo sapiens, G-361, 72 h) | IC50 ([2]; Homo sapiens, HOS, 72 h) | IC50 ([3]; Homo sapiens, K562, 72 h) | IC50 ([4]; Homo sapiens, MCF7, 72 h) | IC50 ([1]; g-361) | IC50 ([2]; hos) | IC50 ([3]; k562) | IC50 ([4]; mcf7)
OC[C@@H]1O[C@H](n2cnc3c(NCc4ccc(F)cc4)ncnc32)[C@@H](O)[C@H]1O | > 50 µM | > 50 µM | > 50 µM | > 50 µM |  |  |  | 
OC[C@@H]1O[C@H](n2cnc3c(NCc4ccc(OC(F)(F)F)cc4)ncnc32)[C@@H](O)[C@H]1O | > 50 µM | > 50 µM | > 50 µM | > 50 µM |  |  |  | 
FeCl3.6H2O |  |  |  |  | > 200 µM | > 200 µM | > 200 µM | > 200 µM
